ChEMBL document CHEMBL4513216, “Probing the Open Global Health Chemical Diversity Library for Multistage-Active Starting Points for Next-Generation Antimalarials” (ACS Infect Dis, 2020)

Assay: Toxicity liver stage against HepG2, at 10uM
Type: cell-based
Parameters: test concentration 10 uM, cell line HepG2-A16-CD81EGFP
Conditions: human, HepG2-A16-CD81EGFP cells; read-out: INHIBITION
How it was run: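 Uninfected HepG2-A16-CD81EGFP cells, 3 × 10^3 per well, 1536-well, plated on prespotted compound at 10 μM final, parasite-free screening media added to match infected plates; puromycin 10 μM positive, DMSO 0.5% negative; run in parallel with 48 h PbLuc assay at 37 °C, 5% CO2; viability by CellTiter-Glo luminescence, normalized to controls.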

| SMILES | cytotoxicity at 10 µM |
| --- | --- |
| O=C(CN1CCN(C(=O)c2ccccc2)CC1)Nc1ccc(Br)cn1 | 14.1% |
| CCN1Cc2cc(F)ccc2N(CC(O)C(F)(F)F)CCC1=O (stereo not given) | -3.4% |
| CCOCC(=O)NCC(Cc1cccc(F)c1)n1cccc1 (stereo not given) | -6.22% |
| Cc1noc(CNC(=O)CN(C)c2nc3c(F)cccc3s2)n1 | 3.76% |
| Cn1c(C(F)(F)F)nn(CCNC(=O)Nc2ccccc2F)c1=O | -2.59% |
| O=C(C1CCC1)N1C[C@@H]2CN(c3ccccc3)C(=O)[C@@H]2C1 | 1.05% |
| CN(c1ncc(C(=O)Nc2ccccc2)c(N)n1)C1CCCCC1 | -6.21% |
| NC(=O)C1CCN(c2nc3nccc(-c4cccnc4)c3c(=O)[nH]2)CC1 | 12.1% |
| Cc1ccc2c(ccn2CC(=O)NC[C@@H]2CCCN3CCCC[C@H]23)c1 | 0.097% |
| CCn1nc(C)c2c1cnn2CCNS(=O)(=O)Cc1ccccc1 | 9.6% |
| COCCNc1ncc(-c2cc(C)no2)c(-c2ccco2)n1 | 13.4% |
| COc1ccc(CC2CN(Cc3cncn3C)CCO2)cc1 (stereo not given) | 0.328% |
| O=C(O)COc1ccccc1CN1CCCC1c1cnccn1 (stereo not given) | 22% |
| O=C(CC1CCCCC1)N1CCC(c2ncc3c(n2)CCNC3)CC1 | -8.21% |
| Cn1cc(CN2CC[C@H](O)[C@@H](n3ccc(=O)[nH]c3=O)CC2)cn1 | 20.4% |
| O=C(C1CC1)N1CCCC(c2nc(O)cc(-c3ccncc3)n2)C1 (stereo not given) | 31.2% |
| Cc1noc2nc(C3CCN(Cc4ccccn4)CC3)cc(C(F)F)c12 | -13% |
| CCc1cc(O)nc(C2CCCN(Cc3ccncc3)C2)n1 (stereo not given) | -7.05% |
| COCCn1cnc2c(F)cc(Br)cc2c1=O | -0.62% |
| Cc1c(Br)cccc1NC(=O)N(C)CCO | -24.5% |
| CNS(=O)(=O)CCCN1CCN(C(C#N)c2ccccc2)CC1 (stereo not given) | 7.7% |
| COC(=O)CC1CCCCN1CC(=O)Nc1cc(F)ccc1F (stereo not given) | 6.55% |

| SMILES | cytotoxicity at 10 µM |
| --- | --- |
| CC(c1ccccc1)N(C)C(=O)CN1CCN(c2cnccn2)CC1 (stereo not given) | 3.96% |
| COc1cc2c(cc1CNC(=O)Cc1cc(C)on1)OC(C)C2 (stereo not given) | 5.38% |
| Cc1nc(C)n(CC2CCCCN2CCCN2CCCC2=O)n1 (stereo not given) | -2.35% |
| CC(C)C(=O)N1CCN(Cc2csc(-c3ccccn3)n2)CC1 | -5.71% |
| Cc1nc(C)n(CC2CCCN(Cc3nc(-c4ccco4)no3)C2)n1 (stereo not given) | -11.5% |
| CCN(C(=O)Cc1ccc(NC(=O)NC2CC2)cc1)c1ccccc1 | 7.84% |
| CN(CCS(C)(=O)=O)C1CCCN(Cc2noc(C3CC3)n2)C1 (stereo not given) | 14.6% |
| CC(NCc1ccccn1)c1cc2c(cc1Br)OCCO2 (stereo not given) | 2.65% |
| CN(Cc1ccsc1)C(=O)Nc1ccc(=O)n(C)c1 | 6.26% |
| Cc1nn(C(C)C)c(C)c1S(=O)(=O)Nc1ccc(C(=O)O)cc1 | 15.2% |
| O=C(NCCCF)Nc1ccc2nc(N3CCOCC3)oc2c1 | 2.77% |
| CC(C)(C)c1nc(CC(=O)NC2CCN(C3CC3)C2)cs1 (stereo not given) | -9.25% |
| O=C(Nc1cc(CSCCO)ccn1)c1cc2ccccc2[nH]1 | 17.3% |
| CCC(Nc1nnnn1-c1ccccc1)C(=O)NC1CCSCC1 (stereo not given) | -16% |
| CCc1nn(C)c2[nH]nc(NC(=O)c3cccnc3OCC(C)C)c12 | 3.94% |
| Cc1cc(C(=O)NC2(c3ccc(Br)cc3)CC2)n(C)n1 | 56.7% |
| COc1ccc(C2CCCCCN2Cc2nnc(C)o2)cc1 (stereo not given) | -7.12% |
| Cc1nc(C)c(CC(=O)N2CCC(Oc3ccccc3)CC2)c(=O)[nH]1 | 1.98% |
| CCS(=O)(=O)CC(=O)NC(C)c1ccc(F)cc1F (stereo not given) | 1.73% |
| CN(Cc1cccs1)C(=O)CN(C)C1CCc2ccccc21 (stereo not given) | 10.1% |
| CCNC(=O)N1CCc2ccc(NC(=O)NCc3ccsc3)cc21 | -11.8% |
| O=S(=O)(NCC1CCN(CCN2CCOCC2)C1)c1ccccc1F (stereo not given) | -57.9% |

| SMILES | cytotoxicity at 10 µM |
| --- | --- |
| Cn1c(=O)[nH]c(=O)c2cc(C(=O)N3CCCC3C3CCCC3)cnc21 (stereo not given) | 14% |
| CCSc1cncc(N2CCC(C(=O)Nc3ccccn3)CC2)n1 | 26.3% |
| NC(=O)c1ccc(N2CCCCC2)c(NC(=O)c2cncc(Br)c2)c1 | -9.41% |
| CCCN1CCC(NC(=O)c2ccc(F)cc2I)CC1 | -11.8% |
| Cc1csc(CN2C[C@@H]3CN(CC4CCOCC4)CCO[C@@H]3C2)n1 | -109% |
| Cc1cccc(COC[C@@]23CCC[C@@H]2CN(C(=O)Cc2ccco2)C3)n1 | -109% |
| O=C(c1c2c(N3CCCC3)ncnc2n2ccccc12)N1CCCC1 | -70.7% |
| CC1c2ncc(COCC3CCOCC3)n2CCN1C(=O)c1ccco1 (stereo not given) | -0.882% |
| Cc1ncc(-c2ccnc(N[C@@H](C)CO)n2)c(C2CCCCC2)n1 | -20.7% |
| CCN1CCCC(C)(C(=O)NCc2nccn2Cc2ccccc2)C1 (stereo not given) | 4.69% |
| O=C(c1cnc(C2CC2)nc1)N1CCC(N2CCC(O)CC2)CC1 | 2.33% |
| Cc1nn(C)cc1-c1ccnc(N2CCSCC2)n1 | 3.47% |
| Cc1nc(N2CCC3(CCCNC3=O)C2)nc2c1CCCC2 (stereo not given) | -4.97% |
| CCOc1ccc(CN2CC[C@](C)(O)C(C)(C)C2)cn1 | 5.88% |
| CNC(=O)c1ccnc(N2CCCC(COc3cccc(C)c3)C2)c1 (stereo not given) | 7.68% |
| CC(C)=CCCN1CCN(C)C2(CCC(=O)N(C)CC2)C1 (stereo not given) | -54% |
| Nc1nc(O)cc(N2CCC(c3cc(Cc4ccccc4)n[nH]3)CC2)n1 | 1.85% |
| Cc1nccc(-c2cccc(-c3ccn(CC4CCNC4)n3)c2)n1 (stereo not given) | 10.7% |
| COCCC1(C(=O)O)CCCN(C(=O)c2cnc3c(c2)CCCC3)C1 (stereo not given) | -44.5% |
| O=c1cc(N2CCCC2)cnn1Cc1noc(C2CCCO2)n1 (stereo not given) | -59.8% |
| COc1ccc(-c2noc(CN3CCN(c4cnccn4)CC3)n2)cc1 | 6.58% |
| CN(CCC(C)(C)O)C(=O)C1CCC(=O)N(Cc2ccc(Cl)cc2)C1 (stereo not given) | 7.67% |

| SMILES | cytotoxicity at 10 µM |
| --- | --- |
| Cc1ccc(-c2ccnc(N(C)CC3CCCO3)n2)c(C)n1 (stereo not given) | -2.59% |
| CC(=O)NCCc1nc(C(C)C)nn1-c1ccncc1C | 3.26% |
| Cn1cc(CN2CCCC23CCN(c2nc4ccccc4s2)CC3)cn1 | 4.86% |
| O=S(=O)(c1c(Cl)nc2sccn12)N1CCC2(CCNCC2)C1 | 6.11% |
| Cc1nc(CC(=O)N(C)C2CCCN(CCc3ccccc3)C2)cs1 (stereo not given) | 3.13% |
| O=C(O)[C@@H]1CN(Cc2nc3ncccn3n2)C[C@H]1c1cccc(F)c1 | -10.6% |
| Cc1c(C(C)NC2CCN(C(C)C)CC2)cnn1-c1ccc(F)cc1F (stereo not given) | -6.58% |
| CC(C)=CCC1(C(=O)O)CCCN(c2ccnc(C)n2)C1 (stereo not given) | -0.842% |
| Cc1ccc(-c2cccc(-c3ccn(CCN4CCCC4)n3)c2)nn1 | -8.74% |
| Cc1nnc(NC(=O)NCc2ccc(OC3CCCC3)nc2)s1 | 0.141% |
| CCc1c(C(=O)N2CCC(CC(N)=O)CC2)cnn1C(C)(C)C | 2.2% |
| CC(O)CN1CCN(Cc2coc(-c3ccc(Cl)cc3)n2)CC1 (stereo not given) | -7.42% |
| Cc1cnc(C(=O)N2CCCC(n3cccn3)C2)cn1 (stereo not given) | -0.29% |
| Cc1ccc(-n2nnc(C(=O)NCC(F)(F)F)c2C2CC2)cc1 | -6.94% |
| Cc1cnn(C2CCCN(C(=O)c3ccc(-n4cnnn4)cc3)C2)c1 (stereo not given) | -4.57% |
| Cc1cccc(CNCc2ccc(NC(=O)NC(C)C)cc2)c1 | -3.03% |
| FC(F)(F)c1ccc(CN2CCN(Cc3cscn3)CC2)cc1 | -4.94% |
| CN(Cc1cscn1)C1CCCN(Cc2noc(C3CC3)n2)C1 (stereo not given) | -2.77% |
| Cc1nnc(NC(=O)NCc2ccc(N3CCN(C)CC3)nc2)s1 | -7.91% |
| Cc1cc(C)c(CNC(=O)N(C)Cc2sccc2C)c(=O)[nH]1 | -1.77% |
| CC(O)CN1CCN(Cc2cccc(C(=O)N(C)C)c2)CC1 (stereo not given) | -3.93% |
| Cc1cc(C)cc(C2(C(=O)NC(C)Cn3ccnc3)CC2)c1 (stereo not given) | -8.26% |

| SMILES | cytotoxicity at 10 µM |
| --- | --- |
| Cc1cnc(NC(=O)c2ccc(-n3ncc(C#N)c3N)cc2)s1 | 5.88% |
| CCOCc1ccc(CNC2=NCCCN2)cc1 | -51.5% |
| COCC1c2c(cnn2CC2CC2)CCN1Cc1cc(C)on1 (stereo not given) | 5.5% |
| c1cncc(OC[C@@]23CCC[C@@H]2CN(CC2CCOCC2)C3)c1 | 7.66% |
| O=C1NCCN(CC2CC2)C12CCN(Cc1ccccc1)CC2 | -78.7% |
| Fc1cnc(N2CCn3cc(CNc4ccccn4)nc3C2)nc1 | -0.665% |
| O=C(NC1CC1)[C@@H]1C[C@@H]2CCN(Cc3ccccc3)C[C@@H]2O1 | -65.8% |
| CC(C)NC1CCc2c(ccc(=O)n2CC2CC2)C1 (stereo not given) | -76.5% |
| CCc1cnc(N2CCC3(CC2)CN(c2cccnc2)C(=O)CO3)nc1 | 7.18% |
| COCc1n[nH]c2c1CN(Cc1ccccn1)C2 | -102% |
| COc1ccc(CN2CC[C@H](O)[C@@H]2Cc2cnn(C)c2)cc1 | -81.7% |
| Cc1nc(C)n(CC2CN(Cc3cccs3)Cc3nccn3C2)n1 (stereo not given) | -133% |
| Cn1nc(COCC2CC2)c2c1CCN(Cc1cccs1)C2 | -101% |
| O=C(O)c1cc2c(nc1-c1ccoc1)CCN(CC1CCOC1)CC2 (stereo not given) | -81.9% |
| COCCN1CCOCC12CCN(C(=O)c1ccncc1)CC2 | -71.9% |
| O=S1(=O)CCN(Cc2cccnc2)[C@H]2CCN(c3ncccn3)CC[C@H]21 | -11.2% |
| O=C(Nc1cccnc1)[C@H]1CN(Cc2ccccn2)C[C@H]2OCC[C@@H]12 | -107% |
| FC1(F)CCN(Cc2ccccn2)CC12CCN(c1ncccn1)C2 (stereo not given) | -95.8% |
| Cc1nc(C2(O)CCCNCC2)sc1CCOc1ccc(F)cc1 (stereo not given) | -15.8% |
| Cn1cc(-c2cnc(N3CCOCC3)nc2)cc1C(=O)NCCC#N | -83.9% |
| Cc1ccc(CN2CCC3(CC2)CC(N2CCN(C)CC2)CO3)s1 (stereo not given) | -94.6% |
| CC(=O)Nc1c(C)noc1C=Cc1ccc(S(=O)(=O)NC2CC2)cc1 | 0.54% |
